# How the values were obtained:
# [1] = Metabolic stability in hamster liver microsomes assessed as parent compound remaining at 1 uM after 1 hr by LC-MS/MS analysis; type: ADME; settings: cricetinae, read-out: Stability
# [2] = AUC (last) in Swiss albino mouse at 1 mg/kg, iv by LCMS/MS analysis; type: ADME, organism-based; parameters: dose 1 mg/kg, time 0 - last, route intravenous; settings: in vivo
# How it was run: (§1)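 Male Swiss Albino mice. Single intravenous dose of 1 mg/kg, or single oral dose of 12.5 or 25 mg/kg. Plasma parameters were derived for each route: CL, Vdss, t1/2, AUClast and C0 after iv; Cmax, Tmax and AUClast after oral. Oral bioavailability F (%) was taken from the oral and iv exposures.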
# [3] = Oral bioavailability in Swiss albino mouse at 12.5 mg/kg by LCMS/MS analysis; type: ADME, organism-based; settings: in vivo; how it was run: as §1
# [4] = AUC (last) in Swiss albino mouse at 12.5 mg/kg, po by LCMS/MS analysis; type: ADME, organism-based; parameters: dose 12.5 mg/kg, route oral, time 0 - last; settings: in vivo; how it was run: as §1
# [5] = Initial plasma concentration in Swiss albino mouse at 1 mg/kg, iv by LCMS/MS analysis; type: ADME, organism-based; how it was run: as §1
# [6] = Tmax in Swiss albino mouse at 12.5 mg/kg, po by LCMS/MS analysis; type: ADME, organism-based; settings: in vivo; how it was run: as §1
# [7] = Half life in Swiss albino mouse at 1 mg/kg, iv by LCMS/MS analysis; type: ADME, organism-based; settings: in vivo; how it was run: as §1
# [8] = Clearance in Swiss albino mouse at 1 mg/kg, iv by LCMS/MS analysis; type: ADME, organism-based; settings: in vivo; how it was run: as §1
# [9] = Cmax in Swiss albino mouse at 12.5 mg/kg, po by LCMS/MS analysis; type: ADME, organism-based; parameters: dose 12.5 mg/kg, route oral; settings: in vivo; how it was run: as §1
# [10] = Volume of distribution at steady state in Swiss albino mouse at 1 mg/kg, iv by LCMS/MS analysis; type: ADME, organism-based; settings: in vivo, read-out: Vdss; how it was run: as §1
# [11] = Cmax in Swiss albino mouse at 25 mg/kg, po by LCMS/MS analysis; type: ADME, organism-based; parameters: dose 25 mg/kg, route oral; settings: in vivo; how it was run: as §1
# [12] = Tmax in Swiss albino mouse at 25 mg/kg, po by LCMS/MS analysis; type: ADME, organism-based; settings: in vivo; how it was run: as §1
# [13] = Oral bioavailability in Swiss albino mouse at 25 mg/kg by LCMS/MS analysis; type: ADME, organism-based; settings: in vivo; how it was run: as §1
# [14] = AUC (last) in Swiss albino mouse at 25 mg/kg, po by LCMS/MS analysis; type: ADME, organism-based; parameters: dose 25 mg/kg, route oral, time 0 - last; settings: in vivo; how it was run: as §1
# [15] = Stability in 0.1 M HCl at pH 1 at 20 degC; type: physicochemical; settings: buffer
# [16] = Metabolic stability in human liver microsomes assessed as parent compound remaining at 1 uM after 1 hr by LC-MS/MS analysis; type: ADME; settings: read-out: Stability
# [17] = Metabolic stability in CD1 mouse liver microsomes assessed as parent compound remaining at 1 uM after 1 hr by LC-MS/MS analysis; type: ADME; settings: read-out: Stability
# [18] = Metabolic stability in hamster liver microsomes assessed as parent compound remaining at 1 uM after 30 mins by LC-MS/MS analysis; type: ADME; settings: cricetinae, read-out: Stability
# [19] = Metabolic stability in CD1 mouse liver microsomes assessed as parent compound remaining at 1 uM after 30 mins by LC-MS/MS analysis; type: ADME; settings: read-out: Stability
# [20] = Metabolic stability in human liver microsomes assessed as parent compound remaining at 1 uM after 30 mins by LC-MS/MS analysis; type: ADME; settings: read-out: Stability
AUC(0-t) [2] [ng·h/mL],C0 [5] [ng/mL],half-life [7] [h],clearance [8] [mL/min/kg],Vd [10] [L/kg],Cmax [11] [ng/mL],Tmax [12] [h],bioavailability [13] [%],AUC(0-t) [14] [ng·h/mL],SMILES,further results
,,,,,,,,,C[C@]1(COc2ccc(N3CCC(Oc4ccc(OC(F)(F)F)cc4)CC3)cc2)Cn2cc([N+](=O)[O-])nc2O1,"remaining at 1 h, 1 µM [1]: 55%"
1390,360,2.7,11,2.6,,,,,C[C@]1(COc2ccc(OC(F)(F)F)cc2)Cn2cc([N+](=O)[O-])nc2O1,bioavailability [3]: 91%; AUC(0-t) [4]: 15800 ng·h/mL; Tmax [6]: 2 h; Cmax [9]: 1300 ng/mL
1140,610,3.2,13,2.2,1800,1,52,14800,O=[N+]([O-])c1cn2c(n1)OC(COc1ccc(OC(F)(F)F)cc1)C2 (stereo not given),
,,,,,,,,,CC1(CNc2ccc(OC(F)(F)F)cc2)Cn2cc([N+](=O)[O-])nc2O1 (stereo not given),Stability [15]: Unstable
,,,,,,,,,CC1(CN2CCN(c3ccc(F)cc3)CC2)Cn2cc([N+](=O)[O-])nc2O1 (stereo not given),"remaining at 1 h, 1 µM [16]: 49%; remaining at 1 h, 1 µM [17]: 14%"
2130,340,11,7.6,5.7,290,6,18,9810,CC1(COc2ccc(-c3ccc(OC(F)(F)F)cc3)cc2)Cn2cc([N+](=O)[O-])nc2O1 (stereo not given),
1690,880,2.2,9.5,1.7,4100,4,79,33500,CC1(COc2ccc(OC(F)(F)F)cc2)Cn2cc([N+](=O)[O-])nc2O1 (racemic),
,,,,,,,,,CC1(COc2ccc(C(F)(F)F)cn2)Cn2cc([N+](=O)[O-])nc2O1 (racemic),"Stability [15]: Unstable; remaining at 1 h, 1 µM [16]: 84%; remaining at 1 h, 1 µM [17]: 69%"
480,300,3.8,28,7.5,700,6,63,7580,CC1(COc2ccc(-c3ccc(F)cc3)cc2)Cn2cc([N+](=O)[O-])nc2O1 (racemic),"remaining at 0.5 h, 1 µM [18]: 42%; remaining at 0.5 h, 1 µM [19]: 57%; remaining at 0.5 h, 1 µM [20]: 88%"

# — ChEMBL document CHEMBL3784956, “Repositioning Antitubercular 6-Nitro-2,3-dihydroimidazo[2,1-b][1,3]oxazoles for Neglected Tropical Diseases: Structure-Activity Studies on a Preclinical Candidate for Visceral Leishmaniasis” (J Med Chem, 2016)
